Test results reported in ChEMBL document CHEMBL1914364, “3-bromohomofascaplysin A, a fascaplysin analogue from a Fijian Didemnum sp. ascidian” (Bioorg Med Chem, 2011).

Experiments:
Plasmodium falciparum [1] = test: Ratio of IC50 for chloroquine- and mefloquine-resistant Plasmodium falciparum W2-Mef schizonts to IC50 for chloroquine- and mefloquine-resistant Plasmodium falciparum W2-Mef ring-stage parasite; format: functional
Plasmodium falciparum [2] = test: Antimalarial activity against chloroquine- and mefloquine-resistant Plasmodium falciparum W2-Mef infected in human O-positive erythrocytes assessed as inhibition of trophozoites growth after 48 hrs; format: functional, organism-based
Method in brief: (§1)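 Asynchronous W2-Mef cultures kept at 5% hematocrit in RPMI-1640-based malaria medium. Drugs were diluted in ½ log10 steps from 10 μM to 0.33 nM and grown in triplicate for 48 hr. Cells were stained 40 min with Hoechst 33342, thiazole orange, DiIC1-5 and propidium iodide, then read by flow cytometry; DNA/RNA levels assign ring, trophozoite and schizont stages. IC50 is taken from mean parasite counts relative to drug-free control wells.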

Plasmodium falciparum [3] = test: Antimalarial activity against chloroquine- and pyrimethamine-resistant Plasmodium falciparum K1; format: functional, organism-based
Plasmodium falciparum [4] = test: Antimalarial activity against chloroquine- and mefloquine-resistant Plasmodium falciparum W2-Mef infected in human O-positive erythrocytes assessed as inhibition of ring-stage parasite growth after 48 hrs; format: functional, organism-based; method in brief: as §1
[5] = Ratio of MIC for rat L6 cells to MIC for Plasmodium falciparum
Plasmodium falciparum [6] = test: Ratio of IC50 for chloroquine- and mefloquine-resistant Plasmodium falciparum W2-Mef trophozoites to IC50 for chloroquine- and mefloquine-resistant Plasmodium falciparum W2-Mef ring-stage parasite; format: functional
Plasmodium falciparum [7] = test: Antimalarial activity against chloroquine- and mefloquine-resistant Plasmodium falciparum W2-Mef infected in human O-positive erythrocytes after 48 hrs; format: functional, organism-based; method in brief: as §1
L6 = test: Cytotoxicity against rat L6 cells; format: cell-based
Plasmodium falciparum [8] = test: Antimalarial activity against chloroquine- and mefloquine-resistant Plasmodium falciparum W2-Mef infected in human O-positive erythrocytes assessed as inhibition of schizonts growth after 48 hrs; format: functional, organism-based; method in brief: as §1

In the case of `CC(=O)C[C@]1(O)c2ccccc2-[n+]2ccc3c([nH]c4ccccc43)c21.[Cl-]` [HOMOFASCAPLYSINE A], the “Ratio IC50” value (Plasmodium falciparum [1]) is reported as 170, the IC50 (Plasmodium falciparum [2]) is reported as 0.252 µM and the IC50 (Plasmodium falciparum [3]) is reported as 0.038 µM. For the same compound, the IC50 (Plasmodium falciparum [4]) was 0.00055 µM, the Ratio [5] was 50 and the “Ratio IC50” value (Plasmodium falciparum [6]) was 450. It also gave an IC50 (Plasmodium falciparum [7]) of 0.105 µM, an Activity (L6) of 1.1 µg/mL and an IC50 (Plasmodium falciparum [8]) of 0.094 µM.

For `C[C@@H]1CC[C@H]2[C@@H](C)C(=O)O[C@@H]3O[C@@]4(C)CC[C@@H]1[C@]32OO4` [ARTEMISININ], the IC50 (Plasmodium falciparum [2]) was 0.00646 µM, the IC50 (Plasmodium falciparum [4]) was 0.00592 µM and the IC50 (Plasmodium falciparum [7]) was 0.00625 µM. It also gave an IC50 (Plasmodium falciparum [8]) of 0.00591 µM.

`CC(=O)C[C@]1(O)c2ccc(Br)cc2-[n+]2ccc3c([nH]c4ccccc43)c21` gave an IC50 (Plasmodium falciparum [2]) of 1.19 µM, an IC50 (Plasmodium falciparum [4]) of 0.574 µM and an IC50 (Plasmodium falciparum [7]) of 0.805 µM. It also gave an IC50 (Plasmodium falciparum [8]) of 0.765 µM.

Compound `O=C1c2ccccc2-[n+]2ccc3c([nH]c4ccccc43)c21.[Cl-]` [FASCAPLYSIN CHLORIDE] has an IC50 (Plasmodium falciparum [2]) of 0.401 µM, an IC50 (Plasmodium falciparum [3]) of 0.16 µM and an IC50 (Plasmodium falciparum [4]) of 0.00782 µM. The Ratio [5] was 50, the IC50 (Plasmodium falciparum [7]) was 0.0482 µM and the Activity (L6) was 2.5 µg/mL. For the same compound, the IC50 (Plasmodium falciparum [8]) was 0.0652 µM.
